Measurements: ChEMBL document CHEMBL1806360, “Synthesis and biological evaluation of conformationally flexible as well as restricted dimers of monastrol and related dihydropyrimidones” (Eur J Med Chem, 2011)
In brackets after ≈: the same amount, converted by molar mass. Activity calls are given as the source filed them. No cut-off for these calls is given here.

The compounds below were run on HT-29 (assay: Cytotoxicity against human HT-29 cells after 48 hrs by MTT assay). Details: HT-29, 48 h.
Assay type: functional, cell-based

Structure (SMILES)	IC50 [µg/mL]
CCOC(=O)C1=C(C)NC(=S)NC1c1cccc(OC/C=C\COc2cccc(C3NC(=S)NC(C)=C3C(=O)OCC)c2)c1 (stereo unspecified)	> 200
COC(=O)[C@@H]1CCCN1C(=O)C1=C(C)NC(=S)NC1c1cccc(OC/C=C\COc2cccc(C3NC(=S)NC(C)=C3C(=O)N3CCC[C@H]3C(=O)OC)c2)c1 (stereo partly specified)	> 200

What follows are compounds tested on Klebsiella pneumoniae (assay: Antibacterial activity against Klebsiella pneumoniae assessed as zone of inhibition at 50 ug/ml by agar plate method). Details: not given.
Assay type: functional, organism-based
Procedure, shortened: (§1)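 Well diffusion on Mueller-Hinton agar. Inoculum from 3–5 colonies was grown in nutrient broth and adjusted to 0.5 McFarland (about 1 × 10⁸ CFU/mL), then swabbed over the plate. Compounds were dissolved in DMSO and added to duplicate 6 mm wells. Plates were incubated 18 h at 37 °C, and inhibition zone diameter was read to the nearest mm. Ciprofloxacin was the positive control and DMSO the negative control.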

Structure (SMILES)	Activity
CCOC(=O)C1=C(C)NC(=S)NC1c1cccc(OC/C=C\COc2cccc(C3NC(=S)NC(C)=C3C(=O)OCC)c2)c1 (stereo unspecified)	inactive
COC(=O)[C@@H]1CCCN1C(=O)C1=C(C)NC(=S)NC1c1cccc(OC/C=C\COc2cccc(C3NC(=S)NC(C)=C3C(=O)N3CCC[C@H]3C(=O)OC)c2)c1 (stereo partly specified)	inactive

What follows are compounds tested on Escherichia coli (assay: Antibacterial activity against Escherichia coli assessed as zone of inhibition at 100 ug/ml by agar plate method). Details: read-out: IZ.
Assay type: functional
Procedure, shortened: as §1

Structure (SMILES)	zone of inhibition at 100 µg/mL [mm]
CCOC(=O)C1=C(C)NC(=S)NC1c1cccc(OC/C=C\COc2cccc(C3NC(=S)NC(C)=C3C(=O)OCC)c2)c1 (stereo unspecified)	8
COC(=O)[C@@H]1CCCN1C(=O)C1=C(C)NC(=S)NC1c1cccc(OC/C=C\COc2cccc(C3NC(=S)NC(C)=C3C(=O)N3CCC[C@H]3C(=O)OC)c2)c1 (stereo partly specified)	12

The compounds below were run on Staphylococcus epidermidis (assay: Antibacterial activity against Staphylococcus epidermidis assessed as zone of inhibition at 50 ug/ml by agar plate method). Details: not given.
Assay type: functional, organism-based
Procedure, shortened: as §1

Structure (SMILES)	Activity
CCOC(=O)C1=C(C)NC(=S)NC1c1cccc(OC/C=C\COc2cccc(C3NC(=S)NC(C)=C3C(=O)OCC)c2)c1 (stereo unspecified)	inactive
COC(=O)[C@@H]1CCCN1C(=O)C1=C(C)NC(=S)NC1c1cccc(OC/C=C\COc2cccc(C3NC(=S)NC(C)=C3C(=O)N3CCC[C@H]3C(=O)OC)c2)c1 (stereo partly specified)	inactive

Each compound was assayed on Pseudomonas aeruginosa (assay: Antibacterial activity against Pseudomonas aeruginosa assessed as zone of inhibition at 100 ug/ml by agar plate method). Details: read-out: IZ.
Assay type: functional
Procedure, shortened: as §1

Structure (SMILES)	zone of inhibition at 100 µg/mL [mm]
CCOC(=O)C1=C(C)NC(=S)NC1c1cccc(OC/C=C\COc2cccc(C3NC(=S)NC(C)=C3C(=O)OCC)c2)c1 (stereo unspecified)	18
COC(=O)[C@@H]1CCCN1C(=O)C1=C(C)NC(=S)NC1c1cccc(OC/C=C\COc2cccc(C3NC(=S)NC(C)=C3C(=O)N3CCC[C@H]3C(=O)OC)c2)c1 (stereo partly specified)	12

These compounds were tested on A549 (assay: Cytotoxicity against human A549 cells after 48 hrs by MTT assay). Details: A549, 48 h.
Assay type: functional, cell-based
Procedure, shortened: (§2)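 MTT assay. Medium with 10% FBS and 2 mM L-glutamine was DMEM for A431 and Colo-205, RPMI for A549, and MEM for MCF-7. Cultures were preincubated 24 h at 37 °C, 5% CO2. 1 × 10⁴ cells (trypan blue count) were exposed to 200, 100, 50, 25 and 10 concentration levels for 48 h at 37 °C. MTT was added for 4 h, formazan dissolved in DMSO, and A570 read. IC50 was curve-fitted from viability versus untreated cells, three experiments.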

Structure (SMILES)	IC50 [µg/mL]
CCOC(=O)C1=C(C)NC(=S)NC1c1cccc(OC/C=C\COc2cccc(C3NC(=S)NC(C)=C3C(=O)OCC)c2)c1 (stereo unspecified)	154 (≈ 242 µM)
COC(=O)[C@@H]1CCCN1C(=O)C1=C(C)NC(=S)NC1c1cccc(OC/C=C\COc2cccc(C3NC(=S)NC(C)=C3C(=O)N3CCC[C@H]3C(=O)OC)c2)c1 (stereo partly specified)	> 200

Each compound was assayed on Staphylococcus aureus (assay: Antibacterial activity against Staphylococcus aureus assessed as zone of inhibition at 100 ug/ml by agar plate method). Details: read-out: IZ.
Assay type: functional
Procedure, shortened: as §1

Structure (SMILES)	zone of inhibition at 100 µg/mL [mm]
CCOC(=O)C1=C(C)NC(=S)NC1c1cccc(OC/C=C\COc2cccc(C3NC(=S)NC(C)=C3C(=O)OCC)c2)c1 (stereo unspecified)	15
COC(=O)[C@@H]1CCCN1C(=O)C1=C(C)NC(=S)NC1c1cccc(OC/C=C\COc2cccc(C3NC(=S)NC(C)=C3C(=O)N3CCC[C@H]3C(=O)OC)c2)c1 (stereo partly specified)	15

What follows are compounds tested on Escherichia coli (assay: Antibacterial activity against Escherichia coli assessed as zone of inhibition at 50 ug/ml by agar plate method). Details: not given.
Assay type: functional, organism-based
Procedure, shortened: as §1

Structure (SMILES)	Activity
CCOC(=O)C1=C(C)NC(=S)NC1c1cccc(OC/C=C\COc2cccc(C3NC(=S)NC(C)=C3C(=O)OCC)c2)c1 (stereo unspecified)	inactive
COC(=O)[C@@H]1CCCN1C(=O)C1=C(C)NC(=S)NC1c1cccc(OC/C=C\COc2cccc(C3NC(=S)NC(C)=C3C(=O)N3CCC[C@H]3C(=O)OC)c2)c1 (stereo partly specified)	inactive

The compounds below were run on A-431 (assay: Cytotoxicity against human A431 cells after 48 hrs by MTT assay). Details: A-431, 48 h.
Assay type: functional, cell-based
Procedure, shortened: as §2

Structure (SMILES)	IC50 [µg/mL]
CCOC(=O)C1=C(C)NC(=S)NC1c1cccc(OC/C=C\COc2cccc(C3NC(=S)NC(C)=C3C(=O)OCC)c2)c1 (stereo unspecified)	190 (≈ 298 µM)
COC(=O)[C@@H]1CCCN1C(=O)C1=C(C)NC(=S)NC1c1cccc(OC/C=C\COc2cccc(C3NC(=S)NC(C)=C3C(=O)N3CCC[C@H]3C(=O)OC)c2)c1 (stereo partly specified)	183 (≈ 228 µM)

Each compound was assayed on MCF7 (assay: Cytotoxicity against human MCF7 cells after 48 hrs by MTT assay). Details: MCF7, 48 h.
Assay type: functional, cell-based
Procedure, shortened: as §2

Structure (SMILES)	IC50 [µg/mL]
CCOC(=O)C1=C(C)NC(=S)NC1c1cccc(OC/C=C\COc2cccc(C3NC(=S)NC(C)=C3C(=O)OCC)c2)c1 (stereo unspecified)	49 (≈ 76.9 µM)
COC(=O)[C@@H]1CCCN1C(=O)C1=C(C)NC(=S)NC1c1cccc(OC/C=C\COc2cccc(C3NC(=S)NC(C)=C3C(=O)N3CCC[C@H]3C(=O)OC)c2)c1 (stereo partly specified)	156 (≈ 194 µM)

Each compound was assayed on COLO 205 (assay: Cytotoxicity against human COLO205 cells after 48 hrs by MTT assay). Details: COLO 205, 48 h.
Assay type: functional, cell-based
Procedure, shortened: as §2

Structure (SMILES)	IC50 [µg/mL]
CCOC(=O)C1=C(C)NC(=S)NC1c1cccc(OC/C=C\COc2cccc(C3NC(=S)NC(C)=C3C(=O)OCC)c2)c1 (stereo unspecified)	64 (≈ 101 µM)
COC(=O)[C@@H]1CCCN1C(=O)C1=C(C)NC(=S)NC1c1cccc(OC/C=C\COc2cccc(C3NC(=S)NC(C)=C3C(=O)N3CCC[C@H]3C(=O)OC)c2)c1 (stereo partly specified)	180 (≈ 224 µM)

These compounds were tested on Staphylococcus epidermidis (assay: Antibacterial activity against Staphylococcus epidermidis assessed as zone of inhibition at 100 ug/ml by agar plate method). Details: read-out: IZ.
Assay type: functional
Procedure, shortened: as §1

Structure (SMILES)	zone of inhibition at 100 µg/mL [mm]
CCOC(=O)C1=C(C)NC(=S)NC1c1cccc(OC/C=C\COc2cccc(C3NC(=S)NC(C)=C3C(=O)OCC)c2)c1 (stereo unspecified)	12
COC(=O)[C@@H]1CCCN1C(=O)C1=C(C)NC(=S)NC1c1cccc(OC/C=C\COc2cccc(C3NC(=S)NC(C)=C3C(=O)N3CCC[C@H]3C(=O)OC)c2)c1 (stereo partly specified)	17

Each compound was assayed on Bacillus subtilis (assay: Antibacterial activity against Bacillus subtilis assessed as zone of inhibition at 100 ug/ml by agar plate method). Details: read-out: IZ.
Assay type: functional
Procedure, shortened: as §1

Structure (SMILES)	zone of inhibition at 100 µg/mL [mm]
CCOC(=O)C1=C(C)NC(=S)NC1c1cccc(OC/C=C\COc2cccc(C3NC(=S)NC(C)=C3C(=O)OCC)c2)c1 (stereo unspecified)	10
COC(=O)[C@@H]1CCCN1C(=O)C1=C(C)NC(=S)NC1c1cccc(OC/C=C\COc2cccc(C3NC(=S)NC(C)=C3C(=O)N3CCC[C@H]3C(=O)OC)c2)c1 (stereo partly specified)	12

These compounds were tested on Nucleic Acid (assay: Binding affinity to calf thymus DNA assessed as change in melting temperature at compound to DNA ratio of 1:5 after 18 hrs at pH 7). Details: Bos taurus.
Assay type: nucleic-acid assay
Procedure, shortened: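 Thermal melting of calf thymus DNA in 10 mM sodium phosphate with 1 mM Na2EDTA, pH 7.00. Compound was added from DMSO stock at a fixed 1:5 compound:DNA molar ratio. The mix was incubated 18 h at 37 °C, then A260 was monitored while heating at 1 °C/min over 40–90 °C. ΔTm is relative to DNA alone.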

Structure (SMILES)	ΔTm [°C]
COC(=O)[C@@H]1CCCN1C(=O)C1=C(C)NC(=S)NC1c1cccc(OC/C=C\COc2cccc(C3NC(=S)NC(C)=C3C(=O)N3CCC[C@H]3C(=O)OC)c2)c1 (stereo partly specified)	3.1

These compounds were tested on Klebsiella pneumoniae (assay: Antibacterial activity against Klebsiella pneumoniae assessed as zone of inhibition at 100 ug/ml by agar plate method). Details: read-out: IZ.
Assay type: functional
Procedure, shortened: as §1

Structure (SMILES)	zone of inhibition at 100 µg/mL [mm]
CCOC(=O)C1=C(C)NC(=S)NC1c1cccc(OC/C=C\COc2cccc(C3NC(=S)NC(C)=C3C(=O)OCC)c2)c1 (stereo unspecified)	8
COC(=O)[C@@H]1CCCN1C(=O)C1=C(C)NC(=S)NC1c1cccc(OC/C=C\COc2cccc(C3NC(=S)NC(C)=C3C(=O)N3CCC[C@H]3C(=O)OC)c2)c1 (stereo partly specified)	3

The compounds below were run on Bacillus subtilis (assay: Antibacterial activity against Bacillus subtilis assessed as zone of inhibition at 50 ug/ml by agar plate method). Details: not given.
Assay type: functional, organism-based
Procedure, shortened: as §1

Structure (SMILES)	Activity
CCOC(=O)C1=C(C)NC(=S)NC1c1cccc(OC/C=C\COc2cccc(C3NC(=S)NC(C)=C3C(=O)OCC)c2)c1 (stereo unspecified)	inactive
COC(=O)[C@@H]1CCCN1C(=O)C1=C(C)NC(=S)NC1c1cccc(OC/C=C\COc2cccc(C3NC(=S)NC(C)=C3C(=O)N3CCC[C@H]3C(=O)OC)c2)c1 (stereo partly specified)	inactive
